Vif inh: blocks HIV Vif function; HEK293T cells, Vif self-association by quenched fluorescence, imaging, 24 h; inhibition, % at 7.49 µM; hit rate 0.35% among 340,000; AID 602346; in the data active = inhibition above about 50%, passing the limit was not always enough
S100A4 inh HTS: inhibitors of human S100A4 binding to myosin IIA peptide | P26447 | S100A4/TAMRA-MyoIIA peptide fluorescence polarization | inhibition, % at 10.7 µM | hit rate 0.14% among 360,000 | AID 652163;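 active = mean inhibition of at least 70% across replicates, with every replicate also reaching that level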
Target sequence (P26447 whole entry, looked up): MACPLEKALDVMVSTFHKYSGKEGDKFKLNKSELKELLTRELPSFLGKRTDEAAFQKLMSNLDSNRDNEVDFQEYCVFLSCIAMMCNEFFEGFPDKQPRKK
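Test system – S100A4 monomer (human) · Compound – single-point compound testing · Schedule – 5 min incubation before reading · Probe or stimulus – TAMRA-labelled myosin IIA heavy-chain peptide probe, 5 nM · Benchmarks – neutral control DMSO, positive control TFP · Medium – Calcium-containing HEPES buffer, pH 7.2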
HIV Env fusion: HIV envelope-mediated fusion inhibition | inhibition, % at 12.3 µM | hit rate 1.1% among 360,000 | AID 651610 | HeLa-JRFL Env/CEM21 cell fusion, luciferase;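 active = mean replicate inhibition score of at least 50 and every replicate individually at or above 50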;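 also: 0% = plate neutral controls and 100% = maraviroc near 300 nM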
miR-122 sensor: blocks miR-122 activity in Huh7 sensor cells | Huh7 miR-122 Renilla luciferase sensor, 48 h; neutral wells = 0, positive control = 100 | activation (reporter increase), % at 12.5 µM | hit rate 0.3% among 340,000 | AID 602342;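 active = mean replicate activation score at least 90 and every replicate individually at or above 90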;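 also: higher luciferase means less miR-122 activity so hits act as miR-122 inhibitors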
FN deposit inh: fibronectin deposition inhibition. AH1F fibroblasts, Alexa488-fibronectin deposition fluorescence, overnight. inhibition, % at 12.6 µM. hit rate 0.086% among 350,000. AID 743247;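 active = mean inhibition across replicates of 30% or more, regardless of how many single replicates reach that level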;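 also: positive control wells lacked labelled fibronectin entirely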
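Assay system: AH1F fibroblast monolayer, labelled fibronectin deposition. Amount: 10000 cells per well. Also added: labelled fibronectin 24 nM. Compound: single-point pinned compound. Incubation: cell attachment 1 h, compound and FN exposure overnight. Detection: fluorescence after three HBSS washes, excitation 485 nm, emission 525 nm. Read-out: inhibition of fibronectin deposition signal.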
rRNA inh HTS: inhibits bacterial ribosomal RNA function over humanized ribosomes; E. coli WT GFP vs humanized-ribosome RFP mutants, fluorescence, 24 h; hits give low values; DMSO median 0, no signal -100; GFP signal change (wild-type ribosome), % (no concentration beside the values); hit rate 1.6% among 350,000; AID 720706;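 active = significant combined selectivity score with lowered wild-type GFP, culture density cut under 30%, mutant RFP and density less affected; inactive = any of these conditions unmet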
Starred values were filed as active, the others as inactive; u = inconclusive; x = no result given; [ ] = dose if it differs, or a comment. An excerpt weighted towards active compounds, which were near 2.6% of everything screened.

SMILES	Vif inh	S100A4 inh HTS	HIV Env fusion	miR-122 sensor	FN deposit inh	rRNA inh HTS
O=C(NC1CCCC1)N1CCCCN2[C@H](C1)[C@H](c1ccc(/C=C/c3ccccc3)cc1)[C@@H]2CO	x	16	x	-9[16.7 µM]	x	-50
COC(CNC(=O)c1ccc2nc(-c3cccs3)c(-c3cccs3)nc2c1)OC	-12	3	-13	-22	6	-22*
O=C(Nc1ccccc1F)N[C@@H]1CC[C@H](CCNS(=O)(=O)c2ccc(F)cc2)O[C@H]1CO	x	-1	-12[16.7 µM]	x	-5	0
Cc1ccc(/C=N/NC(=O)c2nnn(-c3nonc3N)c2CSc2ccccc2)cc1	-2	-1	3	x	3	-2
CO[C@H]1CN(C)C(=O)c2cc(NC(=O)C3CCOCC3)ccc2OC[C@H](C)N(Cc2nccs2)C[C@@H]1C	x	-2	x	x	-5	3
Cc1cc(S(=O)(=O)Nc2cccnc2)c(Cl)cc1Cl	1	-3	-32	14	-1	3
Cc1ccccc1NC(=S)NC1CCCC1	59*	-1	-51	-2	-2	9
Cc1cc(C)c(CN2CCN(C(=O)Cn3cnc4c(NCc5ccccc5)ncnc43)CC2)c(C)c1	-11	0	87*	-6	x	-20
COc1ccc(S(=O)(=O)Nc2ccc3c(c2)C(=O)N([C@H](C)CO)C[C@H](C)[C@H](CN(C)C(=O)c2ccccc2)OCCCC[C@@H](C)O3)cc1	x	-5	17[16.7 µM]	5[16.7 µM]	8	-2
Cc1ccc2c(c1)-c1c(ssc1=S)C(C)(C)N2C(=O)CSC1=NCCS1	x	-6	x	-3	x	-26*
Nc1nc(Nc2ccccc2F)nc(N2CCOCC2)c1[N+](=O)[O-]	-6	-2	0	-2	13	-20*
CCOC(=O)c1sc(=S)n(C)c1NC(=O)c1ccc(C(C)(C)C)cc1	-3	1	22	1	-4	-31
Cn1nc(-c2ccccc2)c(N2CCCCC2)cc1=O	5	-6	5	x	-8	-42*
CCC[N+]1(CC#CCC(c2ccccc2)c2ccccc2)CCCCC1	-3	-3	74*	-7	4	-55
COCC(=O)Nc1ccc2c(c1)OC[C@@H](C)N(CC1CC1)C[C@H](C)[C@@H](OC)CN(C)C2=O	x	18	8[16.7 µM]	x	-3	1
NC[C@H](Cc1ccccc1)NCCCCC1CCCCC1	2	-5	0	-2	-2	-43
CCC(=O)Nc1ccc2c(c1)C(=O)N(C)C[C@H](OC)[C@@H](C)CN(C(=O)CC)[C@@H](C)CO2	x	-2	-3[16.7 µM]	x	9	1
CN(C)C(=O)C[C@@H]1C[C@@H]2c3cc(NC(=O)C4CCC4)ccc3O[C@@H]2[C@H](CO)O1	x	-2	1[16.7 µM]	-1[16.7 µM]	-12	-1
C=CCn1c(Cc2ccc(OCC)cc2)nnc1SCC(N)=O	17	x	77*	-3	1	x
Cc1cccc(C(=O)N[C@H](C(=O)Nc2nc3ccccc3[nH]2)C(C)C)c1	79*	-3	-222	x	-3	21
CN(C)c1nc(OCCNC(=O)COc2ccc(Cl)cc2Cl)nc(N2CCOCC2)n1	-20	x	41*	5	0	x
O=C(N/N=C/c1cccnc1)c1ccccc1NS(=O)(=O)c1cccs1	-7	-1	-1	-2	2	-30*
O=C(CNC(=O)c1cccc(-n2cccc2)c1)Nc1ccccc1Br	-7	17	70*	-2	-2	10
CCCNC(=O)c1ccc(SCC(=O)N(CC)CC)c([N+](=O)[O-])c1	65*	1	0	-10	-3	11
Fc1ccc(-n2nnc(-c3cccnc3Cl)n2)cc1	-7	-4	-158	-1	6	4
SMILES	Vif inh	S100A4 inh HTS	HIV Env fusion	miR-122 sensor	FN deposit inh	rRNA inh HTS
O=S(=O)(Cc1ccccc1Cl)N1CCN(Cc2ccc3c(c2)OCO3)CC1	7	x	x	-1	x	x
O=C(Nc1ccc(Cl)c(C(F)(F)F)c1)[C@@H]1CC=C[C@@H]2CCN(Cc3ccc(Cl)c(Cl)c3)C(=O)[C@@H]21	24	-2	84*	-2	-20	10
O=C(C1CCCCC1)N1CCCC(c2nc3c(nnn3Cc3ccccc3)c(=O)[nH]2)C1 (stereo not given)	-6	x	79*	-6	x	x
Cn1cnc(S(=O)(=O)N2CCN(c3ccc(Cl)cc3)CC2)c1	2	4	12	x	5	5
C[C@@H]1CCCCO[C@@H](CN(C)Cc2ccc(Cl)c(Cl)c2)[C@H](C)CN([C@H](C)CO)C(=O)c2cc(NC(=O)CCC(F)(F)F)ccc2O1	x	-2	-27[16.7 µM]	-14[16.7 µM]	x	1
CCC(C)(C)n1nnnc1C(c1ccc(C)cc1)N(Cc1ccco1)Cc1cccs1 (stereo not given)	x	x	135*	8	-11	x
COC(=O)[C@H]1[C@H](CO)[C@H]2Cn3c(ccc(-c4cccc(F)c4)c3=O)[C@H]2N1C(=O)CC1CC1	x	-9	x	0[16.7 µM]	x	0
O=C(CSc1nc(C2CCCCC2)nc2ccccc12)N1CCCC1	14	2	0	x	-1	-18*
C[C@H]1CN([C@@H](C)CO)S(=O)(=O)c2ccc(C#CC3CCCC3)cc2O[C@H]1CN(C)Cc1ccccc1C(=O)O	x	-91	10[16.7 µM]	10[16.7 µM]	x	-2
CCCN1C[C@@H](C)[C@@H](OC)CN(C)C(=O)c2cc(NC(=O)c3cccc(F)c3)ccc2OC[C@H]1C	x	-3	x	0[16.7 µM]	-24	1
O=S(=O)(c1cc(F)ccc1F)N1CCC2(CC1)OCCO2	-3	6	60*	x	x	2
COc1ccccc1NC(=O)N[C@H]1C=C[C@H](CC(=O)N2CCC(Cc3ccccc3)CC2)O[C@@H]1CO	x	103*	18[16.7 µM]	-8[16.7 µM]	-3	-3
CNC(=O)[C@@]1(C)C=C[C@@H](Cc2ccccc2)N1C(=O)OC	-1	x	-30	133*	1	x
CC1(C)Cc2c(sc(NC(=O)c3ccc(S(=O)(=O)N4CCCCCC4)cc3)c2C#N)C(C)(C)N1	-7	-28	63*	x	2	-30
Cc1noc(C)c1NC(=O)N[C@H]1CC[C@@H](CCNC(=O)C2CCC2)O[C@@H]1CO	x	-2	-12[16.7 µM]	x	x	-1
CCCCC(CC)C(=O)Oc1ccc(O)c(C(C)(C)C)c1 (stereo not given)	1	-8	26	-13	12	-22*
O=[N+]([O-])c1cccc(C(=Nc2ccccc2Cl)NO)c1	6	x	-118	10	14	x
CN(C)S(=O)(=O)c1ccc(N2CCCC2)c(C(=O)NC(c2ccccc2)c2ccccc2)c1	8	x	u	23	11	x
CCS(=O)c1scc(-c2ccc(Cl)cc2)c1C#N (stereo not given)	-12	-11	39	x	0	-32*
Cc1cc(=O)[nH]c(N/N=C/CCc2ccccc2)n1	2	-8	3	x	-10	-27*

Assay outcomes from PubChem BioAssay.
